Key:
[1] = biological target: Mitogen-activated protein kinase 12 (Homo sapiens) (UniProt P53778); experiment: Inhibition of P38-gamma (unknown origin) at 1 uM by mobility shift microfluidics platform based assay relative to control
[2] = biological target: Dual specificity protein kinase CLK2 (Homo sapiens) (UniProt P49760); experiment: Inhibition of CLK2 (unknown origin) at 1 uM by mobility shift microfluidics platform based assay relative to control
[3] = biological target: MAP kinase-activated protein kinase 3 (Homo sapiens) (UniProt Q16644); experiment: Inhibition of MAPKAPK3 (unknown origin) at 1 uM by mobility shift microfluidics platform based assay relative to control
[4] = biological target: Testis-specific serine/threonine-protein kinase 1 (Homo sapiens) (UniProt Q9BXA7); experiment: Inhibition of TSSK1 (unknown origin) at 1 uM by mobility shift microfluidics platform based assay relative to control
[5] = biological target: Serine/threonine-protein kinase Chk2 (Homo sapiens) (UniProt O96017); experiment: Inhibition of CHEK2 (unknown origin) at 1 uM by mobility shift microfluidics platform based assay relative to control
[6] = biological target: Dual specificity tyrosine-phosphorylation-regulated kinase 1A (Homo sapiens) (UniProt Q13627); experiment: Inhibition of DYRK1A (unknown origin) at 1 uM by mobility shift microfluidics platform based assay relative to control
[7] = biological target: Serine/threonine-protein kinase PAK 5 (Homo sapiens) (UniProt Q9P286); experiment: Inhibition of PAK5 (unknown origin) at 1 uM by mobility shift microfluidics platform based assay relative to control
[8] = biological target: Rhodopsin kinase GRK7 (Homo sapiens) (UniProt Q8WTQ7); experiment: Inhibition of GRK7 (unknown origin) at 1 uM by mobility shift microfluidics platform based assay relative to control
[9] = biological target: Casein kinase I isoform alpha (Homo sapiens) (UniProt P48729); experiment: Inhibition of CK1-alpha1 (unknown origin) at 1 uM by mobility shift microfluidics platform based assay relative to control
[10] = biological target: Sphingosine kinase 2 (Homo sapiens) (UniProt Q9NRA0); experiment: Inhibition of SPHK2 (unknown origin) at 1 uM by mobility shift microfluidics platform based assay relative to control
[11] = biological target: NUAK family SNF1-like kinase 1 (Homo sapiens) (UniProt O60285); experiment: Inhibition of ARK5 (unknown origin) at 1 uM by mobility shift microfluidics platform based assay relative to control
[12] = biological target: Tyrosine-protein kinase JAK3 (Homo sapiens) (UniProt P52333); experiment: Inhibition of JAK3 (unknown origin) at 1 uM by mobility shift microfluidics platform based assay relative to control
[13] = biological target: Serine/threonine-protein kinase Nek9 (Homo sapiens) (UniProt Q8TD19); experiment: Inhibition of NEK9 (unknown origin) at 1 uM by mobility shift microfluidics platform based assay relative to control
[14] = biological target: Activated CDC42 kinase 1 (Homo sapiens) (UniProt Q07912); experiment: Inhibition of TNK2 (unknown origin) at 1 uM by mobility shift microfluidics platform based assay relative to control
[15] = biological target: MAP kinase-activated protein kinase 5 (Homo sapiens) (UniProt Q8IW41); experiment: Inhibition of PRAK (unknown origin) at 1 uM by mobility shift microfluidics platform based assay relative to control
[16] = biological target: Ephrin type-B receptor 4 (Homo sapiens) (UniProt P54760); experiment: Inhibition of EPH-B4 (unknown origin) at 1 uM by mobility shift microfluidics platform based assay relative to control
[17] = biological target: Calcium/calmodulin-dependent protein kinase type IV (Homo sapiens) (UniProt Q16566); experiment: Inhibition of CAMK4 (unknown origin) at 1 uM by mobility shift microfluidics platform based assay relative to control
[18] = biological target: Tyrosine-protein kinase Fer (Homo sapiens) (UniProt P16591); experiment: Inhibition of FER (unknown origin) at 1 uM by mobility shift microfluidics platform based assay relative to control
[19] = biological target: Tyrosine-protein kinase Lyn (Homo sapiens) (UniProt P07948); experiment: Inhibition of LYNA (unknown origin) at 1 uM by mobility shift microfluidics platform based assay relative to control
[20] = biological target: Phosphorylase b kinase gamma catalytic chain, liver/testis isoform (Homo sapiens) (UniProt P15735); experiment: Inhibition of PHK-gamma2 (unknown origin) at 1 uM by mobility shift microfluidics platform based assay relative to control
[21] = biological target: Calcium/calmodulin-dependent protein kinase type II subunit delta (Homo sapiens) (UniProt Q13557); experiment: Inhibition of CAMK2D (unknown origin) at 1 uM by mobility shift microfluidics platform based assay relative to control
[22] = biological target: cAMP-dependent protein kinase catalytic subunit alpha (Homo sapiens) (UniProt P17612); experiment: Inhibition of PRKACA (unknown origin) at 1 uM by mobility shift microfluidics platform based assay relative to control
[23] = biological target: Ephrin type-B receptor 2 (Homo sapiens) (UniProt P29323); experiment: Inhibition of EPH-B2 (unknown origin) at 1 uM by mobility shift microfluidics platform based assay relative to control
[24] = biological target: Tyrosine-protein kinase Fyn (Homo sapiens) (UniProt P06241); experiment: Inhibition of FYN (unknown origin) at 1 uM by mobility shift microfluidics platform based assay relative to control
[25] = Apparent permeability from apical to basolateral side in human Caco2 cells in absence of P-gp inhibitor by LC-MS/MS analysis; format: ADME, cell-based; conditions: Caco-2
Outline: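 Caco-2 monolayer permeability, measured apical-to-basolateral and basolateral-to-apical. Compound concentrations were quantified by LC-MS/MS, and apparent permeability coefficients (Papp, cm/s) were calculated from them.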

[26] = biological target: Calcium/calmodulin-dependent protein kinase type II subunit beta (Homo sapiens) (UniProt Q13554); experiment: Inhibition of CAMK2B (unknown origin) at 1 uM by mobility shift microfluidics platform based assay relative to control
[27] = biological target: Protein kinase C alpha type (Homo sapiens) (UniProt P17252); experiment: Inhibition of PKC-alpha (unknown origin) at 1 uM by mobility shift microfluidics platform based assay relative to control
[28] = biological target: cGMP-dependent protein kinase 2 (Homo sapiens) (UniProt Q13237); experiment: Inhibition of PRKG2 (unknown origin) at 1 uM by mobility shift microfluidics platform based assay relative to control
[29] = biological target: Tyrosine-protein kinase receptor UFO (Homo sapiens) (UniProt P30530); experiment: Inhibition of AXL (unknown origin) at 1 uM by mobility shift microfluidics platform based assay relative to control
[30] = biological target: Aurora kinase A (Homo sapiens) (UniProt O14965); experiment: Inhibition of AURORA-A (unknown origin) at 1 uM by mobility shift microfluidics platform based assay relative to control
[31] = biological target: Mitogen-activated protein kinase kinase kinase kinase 2 (Homo sapiens) (UniProt Q12851); experiment: Inhibition of MAP4K2 (unknown origin) at 1 uM by mobility shift microfluidics platform based assay relative to control
[32] = biological target: Receptor-type tyrosine-protein kinase FLT3 (Homo sapiens) (UniProt P36888); experiment: Inhibition of FLT3 (unknown origin) at 1 uM by mobility shift microfluidics platform based assay relative to control
[33] = biological target: Serine/threonine-protein kinase LATS1 (Homo sapiens) (UniProt O95835); experiment: Inhibition of LATS1 (unknown origin) at 1 uM by mobility shift microfluidics platform based assay relative to control

Chain of Testis-specific serine/threonine-protein kinase 1 (Homo sapiens) (Q9BXA7 whole entry): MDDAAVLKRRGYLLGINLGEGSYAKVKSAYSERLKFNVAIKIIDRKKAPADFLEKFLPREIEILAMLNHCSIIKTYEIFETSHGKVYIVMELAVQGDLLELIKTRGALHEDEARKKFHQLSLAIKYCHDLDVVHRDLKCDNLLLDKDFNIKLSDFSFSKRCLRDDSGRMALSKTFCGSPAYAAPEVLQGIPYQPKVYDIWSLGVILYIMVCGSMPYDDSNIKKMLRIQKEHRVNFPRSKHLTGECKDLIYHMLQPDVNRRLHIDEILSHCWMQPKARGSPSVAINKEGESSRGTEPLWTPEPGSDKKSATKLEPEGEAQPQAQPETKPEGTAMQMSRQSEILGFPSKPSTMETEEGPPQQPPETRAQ
Chain of Calcium/calmodulin-dependent protein kinase type II subunit delta (Homo sapiens) (Q13557 whole entry): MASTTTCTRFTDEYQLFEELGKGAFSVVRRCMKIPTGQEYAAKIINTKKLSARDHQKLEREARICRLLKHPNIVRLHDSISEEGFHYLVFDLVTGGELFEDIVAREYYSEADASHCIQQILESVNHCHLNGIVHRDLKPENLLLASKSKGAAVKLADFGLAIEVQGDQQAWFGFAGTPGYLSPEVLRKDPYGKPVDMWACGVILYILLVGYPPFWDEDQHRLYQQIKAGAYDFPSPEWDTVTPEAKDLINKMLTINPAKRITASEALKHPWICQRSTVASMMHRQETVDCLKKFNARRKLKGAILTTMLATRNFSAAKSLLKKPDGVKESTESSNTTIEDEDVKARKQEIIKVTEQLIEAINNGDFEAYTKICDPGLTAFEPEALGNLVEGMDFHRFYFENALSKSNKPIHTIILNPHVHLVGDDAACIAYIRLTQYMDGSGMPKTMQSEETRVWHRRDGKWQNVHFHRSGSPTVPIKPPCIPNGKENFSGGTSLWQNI
Chain of Tyrosine-protein kinase Fyn (Homo sapiens) (P06241 2-537 limits assumed): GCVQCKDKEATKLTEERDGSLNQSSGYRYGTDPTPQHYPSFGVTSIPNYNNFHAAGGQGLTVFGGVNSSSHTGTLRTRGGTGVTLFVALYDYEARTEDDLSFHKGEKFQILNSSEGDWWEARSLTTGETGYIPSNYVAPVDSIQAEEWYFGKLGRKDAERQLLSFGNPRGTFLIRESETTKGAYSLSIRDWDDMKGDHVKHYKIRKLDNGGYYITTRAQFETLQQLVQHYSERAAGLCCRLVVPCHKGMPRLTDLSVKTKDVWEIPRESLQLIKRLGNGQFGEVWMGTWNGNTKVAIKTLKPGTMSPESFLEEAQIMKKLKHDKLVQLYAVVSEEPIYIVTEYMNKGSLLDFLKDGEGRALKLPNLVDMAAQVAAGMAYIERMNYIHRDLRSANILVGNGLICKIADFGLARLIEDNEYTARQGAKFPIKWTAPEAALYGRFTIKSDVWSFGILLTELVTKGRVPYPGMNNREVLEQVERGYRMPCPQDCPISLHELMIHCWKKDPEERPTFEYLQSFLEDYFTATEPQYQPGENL
Chain of MAP kinase-activated protein kinase 3 (Homo sapiens) (Q16644 whole entry, looked up): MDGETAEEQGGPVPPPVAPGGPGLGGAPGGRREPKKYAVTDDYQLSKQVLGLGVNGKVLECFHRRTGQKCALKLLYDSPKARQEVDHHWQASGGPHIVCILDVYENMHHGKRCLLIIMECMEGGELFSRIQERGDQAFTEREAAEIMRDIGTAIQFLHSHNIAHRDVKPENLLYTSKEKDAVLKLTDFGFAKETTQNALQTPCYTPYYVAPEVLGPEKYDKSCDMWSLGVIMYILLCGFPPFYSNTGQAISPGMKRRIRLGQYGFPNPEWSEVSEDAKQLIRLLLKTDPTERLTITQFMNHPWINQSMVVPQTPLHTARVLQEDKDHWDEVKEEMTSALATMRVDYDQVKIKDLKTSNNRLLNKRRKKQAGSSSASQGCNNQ
Chain of Activated CDC42 kinase 1 (Homo sapiens) (Q07912 whole entry, looked up): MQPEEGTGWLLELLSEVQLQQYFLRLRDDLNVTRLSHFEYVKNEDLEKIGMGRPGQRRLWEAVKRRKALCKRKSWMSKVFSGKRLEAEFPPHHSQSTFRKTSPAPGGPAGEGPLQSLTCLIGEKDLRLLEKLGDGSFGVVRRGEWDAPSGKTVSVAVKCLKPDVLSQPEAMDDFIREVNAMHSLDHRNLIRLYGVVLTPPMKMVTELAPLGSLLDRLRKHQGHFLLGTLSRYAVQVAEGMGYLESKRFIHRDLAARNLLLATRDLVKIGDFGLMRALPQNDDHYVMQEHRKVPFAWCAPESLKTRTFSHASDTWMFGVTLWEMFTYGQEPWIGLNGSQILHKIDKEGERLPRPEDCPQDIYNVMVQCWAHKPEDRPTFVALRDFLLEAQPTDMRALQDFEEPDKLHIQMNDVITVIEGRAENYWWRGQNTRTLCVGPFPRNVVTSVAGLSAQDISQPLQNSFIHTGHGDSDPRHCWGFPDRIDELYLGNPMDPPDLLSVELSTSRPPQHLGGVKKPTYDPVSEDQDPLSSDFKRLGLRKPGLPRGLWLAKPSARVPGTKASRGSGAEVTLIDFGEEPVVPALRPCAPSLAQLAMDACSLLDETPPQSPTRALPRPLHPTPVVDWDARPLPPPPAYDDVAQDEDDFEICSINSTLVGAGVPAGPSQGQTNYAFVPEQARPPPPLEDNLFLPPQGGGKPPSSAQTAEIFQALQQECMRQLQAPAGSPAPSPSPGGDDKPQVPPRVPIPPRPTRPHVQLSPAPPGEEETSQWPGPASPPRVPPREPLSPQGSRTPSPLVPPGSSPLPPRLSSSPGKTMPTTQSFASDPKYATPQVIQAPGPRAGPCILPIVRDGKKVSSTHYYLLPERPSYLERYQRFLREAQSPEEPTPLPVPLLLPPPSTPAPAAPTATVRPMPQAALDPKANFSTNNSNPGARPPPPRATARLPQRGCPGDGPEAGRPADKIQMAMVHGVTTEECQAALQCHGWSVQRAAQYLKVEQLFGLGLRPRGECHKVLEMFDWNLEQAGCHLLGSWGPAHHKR
Chain of Calcium/calmodulin-dependent protein kinase type II subunit beta (Homo sapiens) (Q13554 whole entry): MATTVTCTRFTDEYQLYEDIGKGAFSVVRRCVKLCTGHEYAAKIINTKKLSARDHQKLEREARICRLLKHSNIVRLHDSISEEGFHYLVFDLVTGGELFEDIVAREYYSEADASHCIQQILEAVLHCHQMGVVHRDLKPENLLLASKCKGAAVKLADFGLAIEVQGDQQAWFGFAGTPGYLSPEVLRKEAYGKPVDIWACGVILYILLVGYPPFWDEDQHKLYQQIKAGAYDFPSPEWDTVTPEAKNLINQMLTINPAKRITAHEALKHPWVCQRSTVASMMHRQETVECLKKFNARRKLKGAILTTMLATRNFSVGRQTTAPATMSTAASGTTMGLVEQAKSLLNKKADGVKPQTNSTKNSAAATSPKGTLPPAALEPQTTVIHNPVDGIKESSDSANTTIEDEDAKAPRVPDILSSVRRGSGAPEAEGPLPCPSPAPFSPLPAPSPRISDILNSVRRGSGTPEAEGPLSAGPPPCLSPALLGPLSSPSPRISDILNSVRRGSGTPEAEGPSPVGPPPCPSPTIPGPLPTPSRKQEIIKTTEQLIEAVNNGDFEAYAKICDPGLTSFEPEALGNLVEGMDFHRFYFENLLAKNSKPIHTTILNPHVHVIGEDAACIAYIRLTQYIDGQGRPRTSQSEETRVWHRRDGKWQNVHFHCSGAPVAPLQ
Chain of Tyrosine-protein kinase Fer (Homo sapiens) (P16591 whole entry, looked up): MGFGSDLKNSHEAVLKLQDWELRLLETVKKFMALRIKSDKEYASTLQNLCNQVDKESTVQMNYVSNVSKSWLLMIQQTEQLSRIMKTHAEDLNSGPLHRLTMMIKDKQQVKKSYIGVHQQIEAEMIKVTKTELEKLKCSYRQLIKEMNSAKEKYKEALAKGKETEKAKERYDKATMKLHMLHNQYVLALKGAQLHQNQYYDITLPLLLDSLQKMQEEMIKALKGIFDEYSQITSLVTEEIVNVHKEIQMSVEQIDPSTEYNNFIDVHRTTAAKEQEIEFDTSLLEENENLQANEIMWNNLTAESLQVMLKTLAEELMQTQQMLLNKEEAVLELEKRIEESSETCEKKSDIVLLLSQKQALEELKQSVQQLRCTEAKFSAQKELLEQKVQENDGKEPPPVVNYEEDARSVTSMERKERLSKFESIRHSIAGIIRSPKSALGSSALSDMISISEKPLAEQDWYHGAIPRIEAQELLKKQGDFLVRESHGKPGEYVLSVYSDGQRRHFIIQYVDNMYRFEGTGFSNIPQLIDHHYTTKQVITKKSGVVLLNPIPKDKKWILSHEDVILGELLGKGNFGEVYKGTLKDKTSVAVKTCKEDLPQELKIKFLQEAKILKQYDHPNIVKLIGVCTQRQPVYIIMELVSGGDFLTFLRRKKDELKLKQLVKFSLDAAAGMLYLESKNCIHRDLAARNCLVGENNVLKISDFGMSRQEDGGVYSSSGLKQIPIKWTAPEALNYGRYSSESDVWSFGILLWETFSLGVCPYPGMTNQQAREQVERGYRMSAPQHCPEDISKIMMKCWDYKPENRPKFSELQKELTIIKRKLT
Chain of Mitogen-activated protein kinase 12 (Homo sapiens) (P53778 whole entry): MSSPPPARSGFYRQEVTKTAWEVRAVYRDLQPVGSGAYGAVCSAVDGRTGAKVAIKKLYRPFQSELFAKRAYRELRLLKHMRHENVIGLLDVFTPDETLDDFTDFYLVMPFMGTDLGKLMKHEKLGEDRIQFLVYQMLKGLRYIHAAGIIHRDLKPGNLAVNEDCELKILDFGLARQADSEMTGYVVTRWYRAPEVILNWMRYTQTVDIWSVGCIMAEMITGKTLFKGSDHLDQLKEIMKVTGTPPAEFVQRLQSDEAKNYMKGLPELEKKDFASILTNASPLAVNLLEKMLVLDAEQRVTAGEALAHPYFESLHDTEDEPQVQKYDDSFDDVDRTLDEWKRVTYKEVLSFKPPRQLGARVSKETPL
Chain of Casein kinase I isoform alpha (Homo sapiens) (P48729 2-337 limits assumed): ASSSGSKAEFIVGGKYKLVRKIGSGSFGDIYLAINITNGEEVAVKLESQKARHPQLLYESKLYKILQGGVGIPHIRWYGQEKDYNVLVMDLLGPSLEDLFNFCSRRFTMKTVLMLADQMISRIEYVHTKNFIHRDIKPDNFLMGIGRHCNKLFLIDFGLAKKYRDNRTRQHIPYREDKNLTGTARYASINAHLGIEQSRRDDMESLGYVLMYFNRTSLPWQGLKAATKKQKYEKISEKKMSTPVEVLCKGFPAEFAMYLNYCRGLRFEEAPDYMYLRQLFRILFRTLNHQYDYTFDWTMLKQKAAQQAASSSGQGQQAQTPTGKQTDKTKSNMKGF

| Compound | inhibition [1] | inhibition [2] | inhibition [3] | inhibition [4] | inhibition [5] | inhibition [6] | inhibition [7] | inhibition [8] | inhibition [9] | inhibition [10] | inhibition [11] | inhibition [12] | inhibition [13] | inhibition [14] | inhibition [15] | inhibition [16] | inhibition [17] | inhibition [18] | inhibition [19] | inhibition [20] | other results |
| --- | --- | --- | --- | --- | --- | --- | --- | --- | --- | --- | --- | --- | --- | --- | --- | --- | --- | --- | --- | --- | --- |
| CC(C)n1nc(C#Cc2cccc(NC(=O)c3cccc(C(F)(F)F)c3)c2)c2c(N)ncnc21 | 1% | 5% | 13% | 0% | 3% | 2% | 0% | 1% | 10% | 0% | 14% | 30% | 2% | 13% | -1% | 97% | 11% | 40% | 99% | -8% | inhibition [21]: -1%; inhibition [22]: 2%; inhibition [23]: 99%; inhibition [24]: 101%; Papp A→B [25]: 0.5 ×10⁻⁶ cm/s; inhibition [26]: 1%; inhibition [27]: -7%; inhibition [28]: 24%; inhibition [29]: 12%; inhibition [30]: 90%; inhibition [31]: 67%; inhibition [32]: 29%; inhibition [33]: -4% |
| CC(C)n1nc(C#Cc2cccc3cc(-c4cccc(C(F)(F)F)c4)ncc23)c2c(N)ncnc21 | 0% | -1% | 3% | -1% | -4% | 2% | -4% | 5% | 2% | 20% | 1% | 10% | -1% | 3% | 7% | 80% | 6% | 12% | 95% | 4% | inhibition [21]: 0%; inhibition [22]: 4%; inhibition [23]: 97%; inhibition [24]: 85%; Papp A→B [25]: 0.8 ×10⁻⁶ cm/s; inhibition [26]: 5%; inhibition [27]: 2%; inhibition [28]: 9%; inhibition [29]: 2%; inhibition [30]: 29%; inhibition [31]: 24%; inhibition [32]: 7%; inhibition [33]: 3% |
